55 sequences from the array DNA melting data of Ke et al. (doi:10.1101/2024.01.08.574731) can be followed below.

A short description of series [1]: folding enthalpy; higher = less favourable; fluorescence melt of hairpins on a sequencing array, two-state fit. As to conditions: sodium 0.088 M. In a few lines:
(§1)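 In 50 mM Na-HEPES pH 8.0 containing 25 mM NaCl, hairpins from the library on a sequenced MiSeq flow cell were imaged for Cy3 fluorescence at 2.5 °C steps up to 60 °C, with Cy3 and quencher oligos annealed. After normalisation to pre-quench Cy3 and to control constructs, two-state fits with bootstrapping gave melting temperature and folding enthalpy. Four replicates were combined by inverse-variance weighting, and fitted temperatures were shifted up by 9.35 °C to match UV melts.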

Series [2] in a line: melting temperature; fluorescence melt of hairpins on a sequencing array, two-state fit, raised by 9.35 °C to match UV melts. As to conditions: sodium 0.088 M. In a few lines:
as §1

For GTGTCCGAAAGGAACAC ((((((....))).))), the folding enthalpy in series [1] is -30 kcal/mol. The Tm in series [2] stood at 52.8 °C.
In the case of GATAACGAAAGTTCATC ((((((....))).))), in series [1], the folding enthalpy is -10.4 kcal/mol. In series [2], the Tm is 26.2 °C.
In the case of GACGCCGAAAGGCGAGTC ((((((....)))..))), the folding enthalpy in series [1] was -8.04 kcal/mol. The Tm in series [2] is 43.7 °C.
For the sequence GTACTCGAAAGAGATAC ((((((....))).))), the folding enthalpy in series [1] is -18 kcal/mol. For the same sequence, the Tm in series [2] is 34.5 °C.
For the sequence GGCATCGAAAGATGGCC ((((((....))).))), the folding enthalpy in series [1] was -20.1 kcal/mol. Further, the Tm in series [2] turned out to be 58.4 °C.
Regarding GCGTCATGACGC ((((....)))), the folding enthalpy in series [1] was -30.9 kcal/mol. Further, the Tm in series [2] was determined as 61.9 °C.
Consider GTCTTTACGAAAGTAGAC (((..(((....)))))), for which the folding enthalpy in series [1] was -17.4 kcal/mol. Also, the Tm in series [2] was determined as 31.8 °C.
Regarding GGACCAGGAAACTGGTTC (.(((((....))))).), the folding enthalpy in series [1] was -24.6 kcal/mol. In series [2], the Tm was determined as 51.8 °C.
Regarding GGGTGAGGAAACTCACCC (((((((....))))))), in series [1], the folding enthalpy was -33.8 kcal/mol. Also, in series [2], the Tm came out at 68.6 °C.
The matching figures for GATCTATATATAGATC ((((((....)))))): -46.8 kcal/mol and 46.4 °C.
The matching figures for GTTATGAAAATAAC (((((....))))): -16.9 kcal/mol and 38.6 °C.
As for GATCTCTAAGAGATC ((((((...)))))), in series [1], the folding enthalpy is -31.5 kcal/mol. For the same sequence, the Tm in series [2] was determined as 51.5 °C.
Take GTGTCCGGAAACGGATGC (..((((....))))..): the folding enthalpy in series [1] is -25.7 kcal/mol. In series [2], the Tm came out at 48 °C.
For the sequence GGCTAGTCGAAAGACGCC (((..(((....)))))), the folding enthalpy in series [1] was -19.9 kcal/mol. In addition, in series [2], the Tm is 52.3 °C.
As to GGTGGTGGAAACACTACC (((.(((....))).))), the folding enthalpy in series [1] was -29.8 kcal/mol. In addition, the Tm in series [2] was determined as 52.9 °C.
Turning to GCGACTCCTCGC ((((....)))), the folding enthalpy in series [1] is -23.9 kcal/mol. Moreover, the Tm in series [2] came out at 48.6 °C.
Turning to GGAAACGAAAGTTCTCC ((((((....))).))), the folding enthalpy in series [1] is -16.8 kcal/mol. Further, the Tm in series [2] is 35.8 °C.
The matching figures for GGCAAAGAAATTTGCC ((((((....)))))): -36.8 kcal/mol and 56 °C.
For the sequence GATCACACGAAAGTGATC (((..(((....)))))), the folding enthalpy in series [1] was -34.3 kcal/mol. Further, in series [2], the Tm was 48.8 °C.
Turning to GATCGAACCTTCGATC ((((((....)))))), the folding enthalpy in series [1] is -40.7 kcal/mol. The Tm in series [2] was 53.5 °C.
The matching figures for GTAGAGAAATCTAC (((((....))))): -12.6 kcal/mol and 35.5 °C.
Consider GCACGGCGAAAGCCTTGC (((.(((....))).))), for which the folding enthalpy in series [1] was -54.8 kcal/mol. Besides, in series [2], the Tm was found to be 54.2 °C.
GGTAGGGGAAACCCTGCC ((.((((....)))).)): the folding enthalpy in series [1] is -39.5 kcal/mol. The Tm in series [2] worked out at 53.6 °C.
Consider GCCACGGGAAACCGTAGC ((.((((....)))).)), for which, in series [1], the folding enthalpy was -23.2 kcal/mol. The Tm in series [2] amounted to 46.6 °C.
Take GGTAACGAAAGTTCAACC ((((((....)))..))): the folding enthalpy in series [1] is -11 kcal/mol. For the same sequence, the Tm in series [2] stood at 27.7 °C.
For GCAGACGAAAGTCGCTGC ((((((....)))..))), the folding enthalpy in series [1] is -22.2 kcal/mol. Further, the Tm in series [2] was 57.6 °C.
The matching figures for GCGTAGGAAACTACGC ((((((....)))))): -31.2 kcal/mol and 67.1 °C.
The matching figures for GATCTTTTAAAAGATC ((((((....)))))): -39.2 kcal/mol and 45.9 °C.
Take GCTGTGCGAAAGCCAAGC (((..((....))..))): in series [1], the folding enthalpy was -19.2 kcal/mol. Moreover, the Tm in series [2] was found to be 46.2 °C.
Take GCGGAACCGAAAGGTCGC (((..(((....)))))): in series [1], the folding enthalpy is -27.7 kcal/mol. Also, the Tm in series [2] amounted to 54.7 °C.
The matching figures for GCTGCCGAAAGGCAAAGC ((((((....)))..))): -14.8 kcal/mol and 57.1 °C.
For GTCGTCGAAAGACTGGAC ((((((....)))..))), the folding enthalpy in series [1] is -20.7 kcal/mol. Further, the Tm in series [2] was found to be 39.2 °C.
GCATCGCGAAAGCTGTGC (((..((....))..))): the folding enthalpy in series [1] is -21.1 kcal/mol. For the same sequence, the Tm in series [2] came to 45.8 °C.
Regarding CTGTAGAAATACAG (((((....))))), the folding enthalpy in series [1] was -14.5 kcal/mol. The Tm in series [2] is 39.4 °C.
As for GTGTGCGAAAGCAGGCAC ((((((....)))..))), the folding enthalpy in series [1] is -15.8 kcal/mol. For the same sequence, the Tm in series [2] was determined as 44.8 °C.
In the case of GCAGTTGGAAACGACTGC (((((.(....).))))), the folding enthalpy in series [1] is -39.5 kcal/mol. Besides, in series [2], the Tm turned out to be 55.3 °C.
As for GGAAAAGGAAACTTTTTC (.(((((....))))).), the folding enthalpy in series [1] is -20.6 kcal/mol. Further, in series [2], the Tm is 33 °C.
Consider GCTAAGCGAAAGCTTGGC ((.((((....)))).)), for which, in series [1], the folding enthalpy is -34.3 kcal/mol. The Tm in series [2] came to 62.9 °C.
With GTGATAGCGAAAGCTCAC (((..(((....)))))), the folding enthalpy in series [1] is -18.9 kcal/mol. Moreover, the Tm in series [2] worked out at 44.9 °C.
Turning to GATCGATTCTTCGATC ((((((....)))))), the folding enthalpy in series [1] is -36.8 kcal/mol. The Tm in series [2] is 56.9 °C.
The matching figures for GCCTCGCGAAAGCTGGGC (((..((....))..))): -22.2 kcal/mol and 55.4 °C.
With GGAGCGGGAAACCGCTTC (.(((((....))))).), in series [1], the folding enthalpy was -16.6 kcal/mol. Moreover, the Tm in series [2] turned out to be 58.2 °C.
With GTCAGTGGAAACACTGGC (.(((((....))))).), the folding enthalpy in series [1] was -24.8 kcal/mol. Besides, the Tm in series [2] was 54.7 °C.
In the case of GATCGGAGGACCGATC ((((((....)))))), in series [1], the folding enthalpy was -31.2 kcal/mol. The Tm in series [2] stood at 53.3 °C.
The matching figures for GCAGCGGGAAACTGCTGC (((((.(....).))))): -43.1 kcal/mol and 66 °C.
On to GATTGCGGAAACGCAACC (.(((((....))))).), for which the folding enthalpy in series [1] was -12.2 kcal/mol. Besides, the Tm in series [2] was found to be 45.5 °C.
The matching figures for GTCGGGGCGAAAGCCGAC (((..(((....)))))): -17.2 kcal/mol and 56.9 °C.
The matching figures for GGCTCCCGAAAGGGCGCC (((.(((....))).))): -33.6 kcal/mol and 62.6 °C.
With GATCACCGTGTGATC ((((((...)))))), the folding enthalpy in series [1] is -42.3 kcal/mol. Besides, the Tm in series [2] came to 58.3 °C.
GCGTGTGGAAACACATGC ((.((((....)))).)): in series [1], the folding enthalpy was -42 kcal/mol. The Tm in series [2] turned out to be 57.5 °C.
With GACATCGAAAGATGTC ((((((....)))))), the folding enthalpy in series [1] is -39.7 kcal/mol. The Tm in series [2] came to 64.4 °C.
Regarding GGATGAGGAAACTCACCC ((.((((....)))).)), in series [1], the folding enthalpy was -22.3 kcal/mol. Also, the Tm in series [2] stood at 39.6 °C.
As to GATCGTACAGACGATC ((((((....)))))), the folding enthalpy in series [1] is -54.1 kcal/mol. Further, the Tm in series [2] came to 52.5 °C.
With GGCACGGGAAACCATGCC ((((.((....)).)))), the folding enthalpy in series [1] is -30.5 kcal/mol. For the same sequence, the Tm in series [2] stood at 49.3 °C.
On to GAATTGGGAAACCAACTC ((.((((....)))).)), for which, in series [1], the folding enthalpy was -10.9 kcal/mol. Also, the Tm in series [2] is 26 °C.
